{"source": "ChEMBL document CHEMBL2176900", "about": "“Design and synthesis of a novel series of bicyclic heterocycles as potent γ-secretase modulators” (J Med Chem, 2012)", "key": {"[1]": {"test": "Plasma concentration in Sprague-Dawley rat at 10 mg/kg, po at 7 hrs by LC-MS/MS analysis", "type": "ADME, organism-based", "set-up": "dose 10 mg/kg, route oral", "how_it_was_run": "(§1)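 Overnight-fasted male Sprague-Dawley rats (180–220 g) were given 10 mg/kg by gastric intubation of a 5 mg/mL suspension in 0.5% methocellulose. Blood was collected after decapitation at 2, 4, 7 and 25 h under isoflurane anaesthesia. Plasma compound was measured as in the mouse assay, n = 5.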"}, "[2]": {"tested_on": "Rattus norvegicus", "test": "Antialzheimer activity in Sprague-Dawley rat assessed as amyloid beta 38 level in CSF at 10 mg/kg, po at 7 hrs by ELISA relative to control", "type": "functional", "how_it_was_run": "(§2)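 Male Sprague-Dawley rats (180-220 g), fasted overnight, were given 10 mg/kg by gastric intubation as a 5 mg/mL suspension in 0.5% methocellulose. At 2, 4, 7 and 25 h, 50 μL CSF was taken from the cisterna magna under isoflurane, then brain was collected. Aβ37/38/40/42 were measured by MesoScale Discovery sandwich immunoassays. Results are mean % change versus T = 0 h, n = 5.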"}, "[3]": {"tested_on": "Mus musculus", "test": "Inhibition of gamma-secretase in CD1 mouse assessed as total amyloid beta level in brain at 30 mg/kg, po at 4 hrs by ELISA relative to control", "type": "functional", "set-up": "scale not given: the % may be the effect or the level left", "how_it_was_run": "(§3)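 Fasted male CD1 SPF mice were dosed orally at 10 or 30 mg/kg in 20% Captisol. Right hemisphere was homogenized in 0.4% DEA/50 mM NaCl and the high-speed supernatant neutralized. Aβtotal ELISA used N-terminal JRF/rAβ/2 capture, biotinylated 4G8 and streptavidin-peroxidase, then a fluorogenic substrate (ex 320/em 420 nm). Standards spanned 10000–0.3 pg/mL. Values are % change vs T = 0 h, n = 4.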"}, "[4]": {"test": "Inhibition of notch processing up to 10 uM"}, "[5]": {"tested_on": "Mus musculus", "test": "Inhibition of gamma-secretase in CD1 mouse assessed as total amyloid beta level in brain at 10 mg/kg, po at 24 hrs by ELISA relative to control", "type": "functional", "set-up": "scale not given: the % may be the effect or the level left", "how_it_was_run": "as §3"}, "[6]": {"tested_on": "Rattus norvegicus", "test": "Antialzheimer activity in Sprague-Dawley rat assessed as amyloid beta 37 level in CSF at 10 mg/kg, po at 7 hrs by ELISA relative to control", "type": "functional", "how_it_was_run": "as §2"}, "[7]": {"tested_on": "Rattus norvegicus", "test": "Antialzheimer activity in Sprague-Dawley rat assessed as amyloid beta 37 level in brain at 10 mg/kg, po at 25 hrs by ELISA relative to control", "type": "functional", "how_it_was_run": "as §2"}, "[8]": {"test": "Plasma concentration in Sprague-Dawley rat at 10 mg/kg, po at 25 hrs by LC-MS/MS analysis", "type": "ADME, organism-based", "set-up": "dose 10 mg/kg, route oral", "how_it_was_run": "as §1"}, "[9]": {"test": "Plasma concentration in Sprague-Dawley rat at 10 mg/kg, po at 4 hrs by LC-MS/MS analysis", "type": "ADME, organism-based", "set-up": "dose 10 mg/kg, route oral", "how_it_was_run": "as §1"}, "[10]": {"test": "Drug uptake in CD1 mouse brain at 30 mg/kg, po at 8 hrs by LC-MS/MS analysis", "type": "ADME, organism-based", "set-up": "dose 30 mg/kg, route oral", "conditions": "read-out: Drug uptake", "how_it_was_run": "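Overnight-fasted male CD1 mice received one oral dose (10 or 30 mg/kg) in 20% Captisol. After sacrifice, the left brain hemisphere was stored at −18 °C. Compound level was quantified by a qualified LC-MS/MS method, alongside EDTA plasma spun at 1900g, 4 °C. n = 4 per time point.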"}, "[11]": {"test": "Plasma concentration in CD1 mouse at 10 mg/kg, po at 24 hrs by LC-MS/MS analysis", "type": "ADME, organism-based", "set-up": "dose 10 mg/kg, route oral", "how_it_was_run": "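Mice received a single 10 or 30 mg/kg oral dose. Plasma was sampled at several time points up to 48 h, with EDTA plasma obtained by centrifugation at 1900g, 10 min, 4 °C. Compound was quantified by LC-MS/MS, n = 4.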"}, "[12]": {"tested_on": "Mus musculus", "test": "Inhibition of gamma-secretase in CD1 mouse assessed as total amyloid beta level in brain at 30 mg/kg, po at 8 hrs by ELISA relative to control", "type": "functional", "set-up": "scale not given: the % may be the effect or the level left", "how_it_was_run": "as §3"}, "[13]": {"test": "Drug uptake in Sprague-Dawley rat brain at 10 mg/kg, po at 4 hrs by LC-MS/MS analysis", "type": "ADME, organism-based", "set-up": "dose 10 mg/kg, route oral", "conditions": "read-out: Drug uptake", "how_it_was_run": "(§4)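 Overnight-fasted male Sprague–Dawley rats (180–220 g) were dosed 10 mg/kg by gastric intubation of a 5 mg/mL suspension in 0.5% methocellulose. Rats were anesthetized with isoflurane, CSF was taken from the cisterna magna, then they were decapitated. Brain compound levels were measured as in the mouse assay. n = 5.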"}, "[14]": {"test": "Plasma concentration in Sprague-Dawley rat at 10 mg/kg, po at 2 hrs by LC-MS/MS analysis", "type": "ADME, organism-based", "set-up": "dose 10 mg/kg, route oral", "how_it_was_run": "as §1"}, "[15]": {"tested_on": "Mus musculus", "test": "Inhibition of gamma-secretase in CD1 mouse assessed as total amyloid beta level in brain at 10 mg/kg, po at 8 hrs by ELISA relative to control", "type": "functional", "set-up": "scale not given: the % may be the effect or the level left", "how_it_was_run": "as §3"}, "[16]": {"tested_on": "Rattus norvegicus", "test": "Antialzheimer activity in Sprague-Dawley rat assessed as amyloid beta 42 level in brain at 10 mg/kg, po at 7 hrs by ELISA relative to control", "type": "functional", "how_it_was_run": "as §2"}, "[17]": {"tested_on": "Rattus norvegicus", "test": "Antialzheimer activity in Sprague-Dawley rat assessed as amyloid beta 37 level in CSF at 10 mg/kg, po at 25 hrs by ELISA relative to control", "type": "functional", "how_it_was_run": "as §2"}, "[18]": {"tested_on": "Mus musculus", "test": "Antialzheimer activity in CD1 mouse assessed as reduction in amyloid beta 42 level in brain at 30 mg/kg, po at 4 hrs by ELISA relative to control", "type": "functional", "how_it_was_run": "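Screening used fasted male CD1 mice dosed once orally at 30 mg/kg as a suspension in 20% Captisol in water. Mice were killed at 4 h. Aβ42 in the DEA-soluble hemisphere extract was measured by sandwich ELISA. Values are the mean of at least six animals, as % lowering versus untreated mice; a reduction above 20% counts as significant.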"}, "[19]": {"tested_on": "Rattus norvegicus", "test": "Antialzheimer activity in Sprague-Dawley rat assessed as amyloid beta 40 level in brain at 10 mg/kg, po at 7 hrs by ELISA relative to control", "type": "functional", "how_it_was_run": "as §2"}, "[20]": {"test": "Fraction unbound in mouse plasma", "type": "ADME, cell-free"}, "[21]": {"molecular_target": "Cytochrome P450 2D6 (Homo sapiens, UniProt P10635)", "sequence (P10635 whole entry)": "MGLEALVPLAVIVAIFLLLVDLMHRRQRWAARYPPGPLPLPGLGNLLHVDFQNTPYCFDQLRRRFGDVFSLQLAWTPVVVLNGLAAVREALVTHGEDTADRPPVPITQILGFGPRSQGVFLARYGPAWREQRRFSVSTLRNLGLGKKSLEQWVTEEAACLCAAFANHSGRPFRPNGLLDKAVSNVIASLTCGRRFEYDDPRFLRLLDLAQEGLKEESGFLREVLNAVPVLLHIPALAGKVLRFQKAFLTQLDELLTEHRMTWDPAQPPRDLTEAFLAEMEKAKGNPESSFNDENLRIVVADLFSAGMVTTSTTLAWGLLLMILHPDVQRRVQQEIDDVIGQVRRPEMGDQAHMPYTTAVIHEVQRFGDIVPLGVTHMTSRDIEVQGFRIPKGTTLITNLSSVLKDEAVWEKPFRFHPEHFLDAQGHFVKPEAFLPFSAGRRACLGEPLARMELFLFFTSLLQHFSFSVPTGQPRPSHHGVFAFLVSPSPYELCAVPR", "test": "Inhibition of CYP2D6 in human liver microsomes using dextrometorphan as substrate", "type": "ADME, Microsome"}, "[22]": {"test": "Oral bioavailability in beagle dog at 5 mg/kg", "type": "ADME, organism-based, Canis lupus familiaris", "conditions": "in vivo"}, "[23]": {"test": "Drug metabolism in mouse liver microsomes at 1 uM after 15 mins by ion-trap mass spectrophotometry", "type": "ADME, Microsome", "conditions": "read-out: Drug metabolism"}, "[24]": {"test": "Drug uptake in Sprague-Dawley rat brain at 10 mg/kg, po at 7 hrs by LC-MS/MS analysis", "type": "ADME, organism-based", "set-up": "dose 10 mg/kg, route oral", "conditions": "read-out: Drug uptake", "how_it_was_run": "as §4"}, "[25]": {"tested_on": "Canis familiaris", "test": "Antialzheimer activity in beagle dog assessed as amyloid beta 42 level in cerebrospinal fluid at 20 mg/kg, po at 8 hrs by ELISA relative to control"}, "[26]": {"tested_on": "Rattus norvegicus", "test": "Antialzheimer activity in Sprague-Dawley rat assessed as amyloid beta 40 level in brain at 10 mg/kg, po at 4 hrs by ELISA relative to control", "type": "functional", "how_it_was_run": "as §2"}, "[27]": {"test": "Inhibition of sodium channel site 2 at 10 uM"}, "[28]": {"tested_on": "Rattus norvegicus", "test": "Antialzheimer activity in Sprague-Dawley rat assessed as amyloid beta 42 level in CSF at 10 mg/kg, po at 2 hrs by ELISA relative to control", "type": "functional", "how_it_was_run": "as §2"}, "[29]": {"test": "Genotoxicity against human TK6 cells by GreenScreen HC test", "type": "toxicity, cell-based"}, "[30]": {"tested_on": "Rattus norvegicus", "test": "Antialzheimer activity in Sprague-Dawley rat assessed as amyloid beta 42 level in brain at 10 mg/kg, po at 2 hrs by ELISA relative to control", "type": "functional", "how_it_was_run": "as §2"}}, "note": "The source made the active and inactive calls. No cut-off for these calls is given here."}
{"smiles": "COc1nc(Nc2cccc3c2nc(-c2ccc(F)cc2)n3C)ccc1-n1cnc(C)c1", "values": [{"measurement": "concentration at 7 h", "setting": "[1]", "value": 4, "unit": "µM"}, {"measurement": "Activity", "setting": "[2]", "value": 153, "unit": "%"}, {"measurement": "Activity", "setting": "[3]", "value": 98, "unit": "%"}, {"measurement": "inhibition", "setting": "[4]", "value": "inactive"}, {"measurement": "Activity", "setting": "[5]", "value": 94, "unit": "%"}, {"measurement": "Activity", "setting": "[6]", "value": 929, "unit": "%"}, {"measurement": "Activity", "setting": "[7]", "value": 128, "unit": "%"}, {"measurement": "concentration at 25 h", "setting": "[8]", "value": 0.02, "unit": "µM"}, {"measurement": "concentration at 4 h", "setting": "[9]", "value": 4.4, "unit": "µM"}, {"measurement": "concentration at 8 h", "setting": "[10]", "value": 12, "unit": "µM"}, {"measurement": "concentration at 24 h", "setting": "[11]", "value": 0.004, "unit": "µM"}, {"measurement": "Activity", "setting": "[12]", "value": 83, "unit": "%"}, {"measurement": "concentration at 4 h", "setting": "[13]", "value": 2.2, "unit": "µM"}, {"measurement": "concentration at 2 h", "setting": "[14]", "value": 4.6, "unit": "µM"}, {"measurement": "Activity", "setting": "[15]", "value": 86, "unit": "%"}, {"measurement": "Activity", "setting": "[16]", "value": 63, "unit": "%"}, {"measurement": "Activity", "setting": "[17]", "value": 124, "unit": "%"}, {"measurement": "inhibition in vivo at 30 mg/kg", "setting": "[18]", "value": 62, "unit": "%"}, {"measurement": "Activity", "setting": "[19]", "value": 66, "unit": "%"}, {"measurement": "fraction unbound", "setting": "[20]", "value": 0.0004}, {"measurement": "IC50", "setting": "[21]", "value": 3.6, "unit": "µM"}, {"measurement": "bioavailability", "setting": "[22]", "value": 64, "unit": "%"}, {"measurement": "metabolised at 0.25 h, 1 µM", "setting": "[23]", "value": 0, "unit": "%"}, {"measurement": "concentration at 7 h", "setting": "[24]", "value": 2, "unit": "µM"}, {"measurement": "Activity", "setting": "[25]", "value": 52, "unit": "%"}, {"measurement": "Activity", "setting": "[26]", "value": 64, "unit": "%"}, {"measurement": "inhibition", "setting": "[27]", "value": 60, "unit": "%"}, {"measurement": "Activity", "setting": "[28]", "value": 65, "unit": "%"}, {"measurement": "Activity", "setting": "[29]", "value": "Non-toxic"}, {"measurement": "Activity", "setting": "[30]", "value": 75, "unit": "%"}]}
